Assay outcomes: PubChem BioAssay, several laboratories
The list is not random: actives were taken first. Their share in the collection is about 1.4%.
CHT PAM: allosterically activates the human high affinity choline transporter. AID 488977. Q9GZV3. B-score at 10 µM. CHT-expressing cells, membrane potential dye, choline EC20; hits give high values; LV-AA mutant CHT in HEK293 cells. 310,000 compounds, 0.49% hits;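 active = initial fluorescence not abnormally high and integrated response B-score, plate-corrected, over 3 SD above library mean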
CHT block: inhibitors of human choline transporter CHT; Q9GZV3; CHT-expressing cells, membrane potential dye, choline response; hits give low values; B-score at 10 µM; 310,000 compounds, 0.86% hits;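 active = B-score over 3 SD under the library average, and starting fluorescence ratio not unusually high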;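 also: choline stimulus applied at its EC90 after an EC20 pre-addition; B-score computed on integrated fluorescence ratio after choline addition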
TNAP act hiacc: activators of human TNAP at high phosphate acceptor concentration. P05186. purified TNAP, CDP-star luminescence, 1 M DEA, 30 min; hits give high values; 0 = EDTA background, 1 = DMSO-only activity. activation factor at 20 µM. 200,000 tested, under 10 active. AID 1136;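 active = activation factor at least 2 at 20 µM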
Target sequence (P05186 whole entry, looked up): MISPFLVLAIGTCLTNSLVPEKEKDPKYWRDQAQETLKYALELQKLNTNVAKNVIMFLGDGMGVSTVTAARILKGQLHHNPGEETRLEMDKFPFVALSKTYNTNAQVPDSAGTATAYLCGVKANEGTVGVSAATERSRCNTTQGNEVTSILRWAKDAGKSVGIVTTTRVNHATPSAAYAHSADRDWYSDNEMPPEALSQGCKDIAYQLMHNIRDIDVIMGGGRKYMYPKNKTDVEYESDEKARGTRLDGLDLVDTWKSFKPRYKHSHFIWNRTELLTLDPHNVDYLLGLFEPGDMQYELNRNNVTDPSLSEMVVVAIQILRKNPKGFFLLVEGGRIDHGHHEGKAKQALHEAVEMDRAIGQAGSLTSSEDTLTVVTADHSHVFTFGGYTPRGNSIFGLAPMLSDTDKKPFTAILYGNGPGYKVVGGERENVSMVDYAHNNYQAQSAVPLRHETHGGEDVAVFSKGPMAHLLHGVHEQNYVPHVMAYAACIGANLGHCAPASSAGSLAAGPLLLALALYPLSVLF
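Assay system: human TNAP; Input: enzyme diluted 1/800 final; Reagent: CDP-star luminogenic substrate at 100 µM final; Timing: 30 min, room temperature; Signal: luminescence; Evaluation: TNAP activation factor scaled between EDTA and DMSO control wells.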
ABCB6 inh 2: inhibitors of human ABC transporter ABCB6; fluorescence ratio to DMSO, % at 10 µM; Q9NP58; K562-ABCB6 porphyrin accumulation, flow cytometry, 1 h; hits give low values; 360,000 compounds, 0.19% hits; AID 602162;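 active = fluorescence ratio to DMSO below 75%, the collection mean minus 3 SD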;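 also: signal is porphyrin accumulated inside mitochondria; 100% equals median channel fluorescence of DMSO control wells; lower ratio means ABCB6 inhibition with less porphyrin fluorescence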
TNAP inh hi DEA: blocks human TNAP under high phosphate acceptor concentration | P05186 | purified TNAP, CDP-star luminescence, 1 M DEA | inhibition, % at 20 µM | 200,000 compounds, 0.03% hits | AID 1135;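 active = over 50% inhibition of tissue-nonspecific alkaline phosphatase at 20 µM in the single-dose screen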;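 also: plate controls were DMSO wells for no effect and EDTA-quenched wells as full inhibition for full effect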
TNAP inh noacc: inhibitors of human TNAP without phosphate acceptor; P05186; purified TNAP, CDP-star luminescence, 30 min; inhibition, % at 20 µM; 200,000 compounds, 0.26% hits;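 active = tissue-nonspecific alkaline phosphatase inhibition above about 50% at 20 µM in the single-dose screen, limit read from the data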;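 also: 0% = DMSO negative control and 100% = EDTA positive control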
CHT act confirm: human CHT activation, confirmatory screen; activation, % at 10 µM; shares compounds with CHT PAM; CHT-expressing cells, membrane potential dye fluorescence (FDSS); % of choline EC20–EC90 response window; HEK293 expressing CHT LV-AA mutant; choline added at its EC20; 2,500 compounds, 91% hits; AID 504833;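 active = primary screen active, with duplicate mean activation above negative control mean plus 3 SD, cut at about 11% in these data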
HEK293 MP dye: CHT activator counter-screen hit in parental HEK293 cells; shares compounds with CHT PAM; membrane potential dye fluorescence (FDSS); measured after EC20 choline addition; ratio readout change at 10 µM, hits read low; 2,500 compounds, 62% hits; AID 623908;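 active = duplicate-averaged ratio beyond 3 SD from buffer wells, up or down, though filed actives are nearly all decreases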
Active calls of the source: *; i = inactive; nt = not tested or not shown.

SMILES	CHT PAM	CHT block	TNAP act hiacc	ABCB6 inh 2	TNAP inh hi DEA	TNAP inh noacc	CHT act confirm	HEK293 MP dye
CN1CCN(c2nc3ccccn3c(=O)c2C=C(C#N)C#N)CC1	i	i	nt	99.0	nt	nt	50.4*	-49.3*
Cc1cc(-c2csc(NC(=O)c3ccc(=O)[nH]c3)n2)c(C)n1Cc1ccccc1	i	i	0.9	98.0	5.5	-13.1	nt	nt
NNC(=O)c1ccc(COCC(F)(F)F)cc1	i	i	nt	92.0	nt	nt	-5.6	i
CCN(CC)c1nc2c(c(=O)n(C)c(=O)n2C)n1CCCc1ccccc1	i	i	nt	101.0	nt	nt	nt	nt
O=C(CCCCCN1C(=O)c2ccccc2C1=O)Oc1ccc2c3c(c(=O)oc2c1)CCC3	i	i	1.1	86.0	-5.7	9.5	nt	nt
Cc1cc2ccccc2n1CCNC(=O)C1CCCCC1	i	i	1	100.0	-2.2	3.2	nt	nt
Cc1sc2ncn3c(C)nnc3c2c1C	7.02*	i	1.1	105.0	-5.6	-6.2	58.6*	-57.5*
COc1ccc(CCNCCC(c2ccccc2)c2ccccc2)cc1OC	nt	nt	nt	98.0	nt	nt	nt	nt
O=C(O)c1cccc(S(=O)(=O)N2CCN(C(c3ccccc3)c3ccccc3)CC2)c1	i	i	1.1	101.0	-6.6	-3.2	nt	nt
CCc1nc2ccc(C(=O)NCc3ccccc3OC)cn2c1N(CC)CCOC	nt	nt	nt	96.0	nt	nt	nt	nt
COc1cccc(CNC(=O)CSCc2cnn(-c3ccccc3)c2-n2cccc2)c1	i	i	1.1	96.0	-5.2	-9.8	nt	nt
COc1ccc2c(c1)N1CCN=C1N2C	8.9*	i	1.1	104.0	-8.7	-14.0	64.8*	-65.2*
COc1ccc2c(c1)c1c3n2CCN(C)C3=NCC1	i	i	1.1	87.0	-7.5	1.3	52.8*	-60.2*
Cc1cc(NC(=O)CSc2ncccc2C(=O)O)no1	i	i	1	97.0	-2.6	-4.4	nt	nt
CCOC(=O)C1CCN(Cc2c(O)ccc3ccccc23)CC1	i	i	1	99.0	-3.6	-7.1	nt	nt
CC1(C(=O)NCCc2ccccc2)Cc2c(-c3ccc(C(N)=O)cc3)ccnc2O1 (configuration not stated)	nt	nt	nt	103.0	nt	nt	nt	nt
COC(=O)[C@@]1(Cc2ccc(OC)cc2)[C@H]2c3cc(C(=O)N4CCCC4)n(CCc4c[nH]c5ccc(O)cc45)c3C[C@H]2CN1C(=O)c1ccccc1	nt	nt	1	nt	1.3	-4.3	nt	nt
Cc1csc2cc(-c3cccc([N+](=O)[O-])c3)c(-c3cccc([N+](=O)[O-])c3)c[n+]12	9.3*	i	0.9	93.0	5.7	2.6	85.8*	-87.1*
COc1cc(-c2noc(C)c2C#Cc2ccccn2)cc(OC)c1OC	9.48*	i	nt	99.0	nt	nt	30.3*	i
COC(=O)C1CCN(C(=O)COC(=O)c2n[nH]c3ccccc23)CC1	i	i	nt	92.0	nt	nt	nt	nt
COc1ccc(-c2c(-c3cc(OC)c(OC)c(OC)c3)noc2C)cn1	6.67*	i	nt	90.0	nt	nt	33.2*	i
Cc1c(C)n2c(SCC(=O)NCc3ccc4c(c3)OCO4)nnc2[nH]c1=O	i	i	nt	97.0	nt	nt	nt	nt
C[C@]12C=CC(=O)C=C1CC[C@@H]1C2=CC[C@]2(C)[C@@H](C(=O)CN3CCN(c4cc(N5CCCC5)nc(N5CCCC5)n4)CC3)CC[C@@H]12	8.21*	i	nt	108.0	nt	nt	48.5*	-75.7*
Cc1onc(-c2ccccc2)c1NC(=O)N(Cc1ccccc1)C(C)C	i	i	nt	98.0	nt	nt	nt	nt
c1ccc2[nH]c(NCCCN3CCOCC3)nc2c1	6.35*	i	1.1	92.0	-8.5	-12.6	38.4*	-33.2*
